From ChEMBL document CHEMBL5712901, “DOT1L inhibition blocks multiple myeloma cell proliferation by suppressing IRF4-MYC signaling” (2019)
Active and inactive are the calls of the source. No cut-off for these calls is given here.

Legend:
RPMI-8226 [1] = assay: Upregulation of ZG16B gene in human RPMI-8226 cells at 1 uM for 6 days by; format: functional, cell-based; settings: time 6.0 day
RPMI-8226 [2] = assay: Upregulation of HLA-DRA gene in human RPMI-8226 cells at 1 uM for 6 days by; format: functional, cell-based; settings: time 6.0 day
MM1.S [3] = assay: Upregulation of HLA-DRB5 gene in human MM1.S cells at 1 uM for 6 days by; format: functional, cell-based; settings: time 6.0 day
RPMI-8226 [4] = assay: Upregulation of HLA-DRB5 gene in human RPMI-8226 cells at 1 uM for 6 days by; format: functional, cell-based; settings: time 6.0 day
MM1.S [5] = assay: Upregulation of MILR1 gene in human MM1.S cells at 1 uM for 6 days by; format: functional, cell-based; settings: time 6.0 day
MM1.S [6] = assay: Upregulation of AMY1C gene in human MM1.S cells at 1 uM for 6 days by; format: functional, cell-based; settings: time 6.0 day
RPMI-8226 [7] = assay: Upregulation of COL16A1 gene in human RPMI-8226 cells at 1 uM for 6 days by; format: functional, cell-based; settings: time 6.0 day
Method in brief: (§1)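 Human myeloma lines RPMI-8226 and MM.1S exposed to 1 μM DOT1L inhibitor, or DMSO, for 6 days. Whole-genome expression profiled on gene expression microarray.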

RPMI-8226 [8] = assay: Upregulation of POPDC2 gene in human RPMI-8226 cells at 1 uM for 6 days by; format: functional, cell-based; settings: time 6.0 day
RPMI-8226 [9] = assay: Upregulation of ID2 gene in human RPMI-8226 cells at 1 uM for 6 days by; format: functional, cell-based; settings: time 6.0 day
MM1.S [10] = assay: Upregulation of S100A10 gene in human MM1.S cells at 1 uM for 6 days by; format: functional, cell-based; settings: time 6.0 day
RPMI-8226 [11] = assay: Upregulation of IL1RAP gene in human RPMI-8226 cells at 1 uM for 6 days by; format: functional, cell-based; settings: time 6.0 day
MM1.S [12] = assay: Upregulation of IFITM1 gene in human MM1.S cells at 1 uM for 6 days by; format: functional, cell-based; settings: time 6.0 day
MM1.S [13] = assay: Upregulation of GRHL3 gene in human MM1.S cells at 1 uM for 6 days by; format: functional, cell-based; settings: time 6.0 day; method in brief: as §1
MM1.S [14] = assay: Upregulation of FCGR2B gene in human MM1.S cells at 1 uM for 6 days by; format: functional, cell-based; settings: time 6.0 day; method in brief: as §1
MM1.S [15] = assay: Upregulation of PTGER4 gene in human MM1.S cells at 1 uM for 6 days by; format: functional, cell-based; settings: time 6.0 day
MM1.S [16] = assay: Upregulation of FAM200B gene in human MM1.S cells at 1 uM for 6 days by; format: functional, cell-based; settings: time 6.0 day; method in brief: as §1
RPMI-8226 [17] = assay: Upregulation of NOG gene in human RPMI-8226 cells at 1 uM for 6 days by; format: functional, cell-based; settings: time 6.0 day
RPMI-8226 [18] = assay: Upregulation of RAPGEF2 gene in human RPMI-8226 cells at 1 uM for 6 days by; format: functional, cell-based; settings: time 6.0 day
RPMI-8226 [19] = assay: Upregulation of BMF gene in human RPMI-8226 cells at 1 uM for 6 days by; format: functional, cell-based; settings: time 6.0 day
MM1.S [20] = assay: Upregulation of TP53I3 gene in human MM1.S cells at 1 uM for 6 days by; format: functional, cell-based; settings: time 6.0 day
RPMI-8226 [21] = assay: Upregulation of TP53TG3 gene in human RPMI-8226 cells at 1 uM for 6 days by; format: functional, cell-based; settings: time 6.0 day
MM1.S [22] = assay: Upregulation of HLA-DMA gene in human MM1.S cells at 1 uM for 6 days by; format: functional, cell-based; settings: time 6.0 day; method in brief: as §1
MM1.S [23] = assay: Upregulation of LRRC56 gene in human MM1.S cells at 1 uM for 6 days by; format: functional, cell-based; settings: time 6.0 day
MM1.S [24] = assay: Upregulation of CCL2 gene in human MM1.S cells at 1 uM for 6 days by; format: functional, cell-based; settings: time 6.0 day
RPMI-8226 [25] = assay: Downregulation of H3K79me2 level in human RPMI-8226 cells at 1 uM for 3 days by ChIP-qPCR analysis; format: functional, cell-based; settings: time 3.0 day
Method in brief: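 ChIP-qPCR for H3K79me2 at IRF4-MYC signaling genes after 1 μM inhibitor or DMSO for 3 days. Signal normalized to input DNA. An intergenic region 28 kb upstream of KLF2 served as negative control. Mean of 3 replications ± SEM.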

MM1.S [26] = assay: Upregulation of CTSH gene in human MM1.S cells at 1 uM for 6 days by; format: functional, cell-based; settings: time 6.0 day; method in brief: as §1
RPMI-8226 [27] = assay: Upregulation of SLC9A9 gene in human RPMI-8226 cells at 1 uM for 6 days by; format: functional, cell-based; settings: time 6.0 day
RPMI-8226 [28] = assay: Upregulation of IFIT1 gene in human RPMI-8226 cells at 1 uM for 6 days by; format: functional, cell-based; settings: time 6.0 day
MM1.S [29] = assay: Upregulation of ID2 gene in human MM1.S cells at 1 uM for 6 days by; format: functional, cell-based; settings: time 6.0 day
RPMI-8226 [30] = assay: Upregulation of FZD1 gene in human RPMI-8226 cells at 1 uM for 6 days by; format: functional, cell-based; settings: time 6.0 day; method in brief: as §1
MM1.S [31] = assay: Upregulation of HLA-DRB1 gene in human MM1.S cells at 1 uM for 6 days by; format: functional, cell-based; settings: time 6.0 day
RPMI-8226 [32] = assay: Upregulation of NXF3 gene in human RPMI-8226 cells at 1 uM for 6 days by; format: functional, cell-based; settings: time 6.0 day
MM1.S [33] = assay: Upregulation of NTNG1 gene in human MM1.S cells at 1 uM for 6 days by; format: functional, cell-based; settings: time 6.0 day
RPMI-8226 [34] = assay: Upregulation of SERPINB1 gene in human RPMI-8226 cells at 1 uM for 6 days by; format: functional, cell-based; settings: time 6.0 day
MM1.S [35] = assay: Upregulation of CPED1 gene in human MM1.S cells at 1 uM for 6 days by; format: functional, cell-based; settings: time 6.0 day; method in brief: as §1
MM1.S [36] = assay: Upregulation of SMIM14 gene in human MM1.S cells at 1 uM for 6 days by; format: functional, cell-based; settings: time 6.0 day
MM1.S [37] = assay: Upregulation of RAB37 gene in human MM1.S cells at 1 uM for 6 days by; format: functional, cell-based; settings: time 6.0 day
MM1.S [38] = assay: Induction of apoptosis in human MM1.S cells assessed as necrotic cells at 1 uM for 3 days by annexin-V based propidium iodide staining based flow cytometric analysis (reference value: 0.064%); format: functional; settings: time 3 day
RPMI-8226 [39] = assay: Upregulation of IFN in human RPMI-8226 cells assessed as increase in IFITM1 gene at 1 uM for 6 days by qRT-PCR analysis; settings: time 6.0 day
MM1.S [40] = assay: Upregulation of IFN in human MM1.S cells assessed as increase in ISG15 gene at 1 uM for 6 days by qRT-PCR analysis; format: functional, cell-based; settings: time 6.0 day
MM1.S [41] = assay: Induction of apoptosis in human MM1.S cells assessed as early apoptotic cells at 1 uM for 6 days by annexin-V based propidium iodide staining based flow cytometric analysis (reference value: 7.39%); format: functional; settings: time 6 day
RPMI-8226 [42] = assay: Induction of apoptosis in human RPMI-8226 cells assessed as early apoptotic cells at 1 uM for 6 days by annexin-V based propidium iodide staining based flow cytometric analysis (reference value: 8.16%); format: functional; settings: time 6 day
RPMI-8226 [43] = assay: Upregulation of IFN in human RPMI-8226 cells assessed as increase in IFITM1 gene at 1 uM for 6 days by qRT-PCR analysis; format: functional, cell-based; settings: time 6.0 day
RPMI-8226 [44] = assay: Upregulation of IFN in human RPMI-8226 cells assessed as increase in ISG15 gene at 1 uM for 6 days by qRT-PCR analysis; format: functional, cell-based; settings: time 6.0 day
RPMI-8226 [45] = assay: Antiproliferative activity against human RPMI-8226 cells treated 3 days at 1 uM; format: functional, cell-based; settings: time 3.0 day
Method in brief: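 Cell lines in 6-well plates, 2 × 10^4 to 8 × 10^5 cells/well, exposed to DOT1L inhibitor at 0.25-1 μM or DMSO, with medium and drug refreshed every 3 days. Viability read with Cell Counting Kit-8 on a microplate reader. Values normalized to untreated cells; mean of 3 replications ± SEM.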

In the case of `CC(C)N(CCCNC(=O)Nc1ccc(C(C)(C)C)cc1)C[C@H]1O[C@@H](n2cc(Br)c3c(N)ncnc32)[C@H](O)[C@@H]1O`, the Activity (RPMI-8226 [1]) is reported as “Active”, the Activity (RPMI-8226 [2]) is reported as “Active” and the Activity (MM1.S [3]) is reported as “Active”. For the same compound, the Activity (RPMI-8226 [4]) was “Active”, the Activity (MM1.S [5]) was “Active” and the Activity (MM1.S [6]) was “Active”. The Activity (RPMI-8226 [7]) was “Active”, the Activity (RPMI-8226 [8]) was “Active” and the Activity (RPMI-8226 [9]) was “Active”. The Activity (MM1.S [10]) was “Active”, the Activity (RPMI-8226 [11]) was “Active” and the Activity (MM1.S [12]) was “Active”. The Activity (MM1.S [13]) was “Active”, the Activity (MM1.S [14]) was “Active” and the Activity (MM1.S [15]) was “Active”. For the same compound, the Activity (MM1.S [16]) was “Active”, the Activity (RPMI-8226 [17]) was “Active” and the Activity (RPMI-8226 [18]) was “Active”. The Activity (RPMI-8226 [19]) was “Active”, the Activity (MM1.S [20]) was “Active” and the Activity (RPMI-8226 [21]) was “Active”. The Activity (MM1.S [22]) was “Active”, the Activity (MM1.S [23]) was “Active” and the Activity (MM1.S [24]) was “Active”. For the same compound, the Activity (RPMI-8226 [25]) was “Active”, the Activity (MM1.S [26]) was “Active” and the Activity (RPMI-8226 [27]) was “Active”. The Activity (RPMI-8226 [28]) was “Active”, the Activity (MM1.S [29]) was “Active” and the Activity (RPMI-8226 [30]) was “Active”. For the same compound, the Activity (MM1.S [31]) was “Active”, the Activity (RPMI-8226 [32]) was “Active” and the Activity (MM1.S [33]) was “Active”. For the same compound, the Activity (RPMI-8226 [34]) was “Active”, the Activity (MM1.S [35]) was “Active” and the Activity (MM1.S [36]) was “Active”. For the same compound, the Activity (MM1.S [37]) was “Active”.
`CC(C)N(C[C@H]1O[C@@H](n2cnc3c(N)ncnc32)[C@H](O)[C@@H]1O)[C@H]1C[C@@H](CCc2nc3cc(C(C)(C)C)ccc3[nH]2)C1` [PINOMETOSTAT] was tested, and the Activity (MM1.S [38]) was 0.06%, the Activity (RPMI-8226 [39]) was “Active” and the Activity (MM1.S [40]) was “Active”. The Activity (MM1.S [41]) was 16.9%, the Activity (RPMI-8226 [42]) was 15% and the Activity (RPMI-8226 [43]) was “Active”. The Activity (RPMI-8226 [44]) was “Active” and the Activity (RPMI-8226 [45]) was “Active”.
